This note sets out measurements from ChEMBL document CHEMBL3779851, “Synthesis and biological evaluation of salicylic acid conjugated isoxazoline analogues on immune cell proliferation and angiogenesis” (2016).

Calls of active or inactive are those of the source. The rule behind the calls is not given here.

One experiment relates to HEK293. The experiment can be described thus: Induction of cell proliferation of HEK293 cells assessed as proliferation rate at 100 uM measured up to 72 hrs by MTT assay. It counts as functional. The settings on record: Homo sapiens, HEK293, 72 h; read-out: Activity. Background: Formazan colour is commonly taken as a measure of viable cells.
A short description of experiment [1]: Immunostimulatory activity in Swiss albino mouse splenocytes assessed as increase in proliferation at 100 uM after 72 hrs by MTT assay relative to ConA. The class given is functional, Splenocyte. In outline: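 Splenocytes came from Swiss albino mice (23–25 g, 12 weeks). Erythrocytes were lysed in NH4Cl/KHCO3/EDTA buffer, pH 7.4. Cells were plated at 2.5×10^6 cells/mL in RPMI-1640 at 37 °C, 5% CO2, and compound (0–100 µM in DMSO) was added after 3 h. After 72 h, MTT was added for 4 h and formazan dissolved in DMSO was read at 570 nm. Con A (1–20 µg/mL) served as reference, and the index was expressed as fold over untreated control (1.0).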

Experiment [2] deals with PBL. Description: Ex-vivo induction of IL-23 production in human PBL at 100 uM after 72 hrs by ELISA. It counts as functional, cell-based. The gist of the method: (§1)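 Human PBLs were isolated from heparinized venous blood of consenting volunteers aged 18–60 y on Ficoll-hypaque (1.077 g/mL). They were seeded at 5×10^5 cells/well in RPMI-1640, exposed to compound in DMSO, and held 72 h at 37 °C, 5% CO2. Supernatants were taken after centrifugation at 240 × g, and IL-2, IL-12 and IL-23 were measured by ELISA, in triplicate.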
(In general: An ELISA detects its analyte on a solid surface through an enzyme-linked reagent.)

Experiment [3] deals with PBL. Description: Ex-vivo induction of IL-12 production in human PBL at 100 uM after 72 hrs by ELISA. It counts as functional, cell-based. In outline: as §1
A further experiment deals with Chorioallantoic membrane. The experiment can be described thus: Pro-angiogenic activity in chicken chorioallantoic membrane assessed as dense blood vessel formation by measuring microvascular density at 20 uM after 12 days. The settings on record: Gallus gallus. The class given is functional.
Experiment [4] relates to PBL. The experiment can be described thus: Immunostimulatory activity in human PBL assessed as increase in cell proliferation after 72 hrs by MTT assay. It counts as functional, cell-based. In outline:
(§2)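 Ficoll-isolated human PBLs were plated at 2.5×10^6 cells/mL in RPMI-1640 at 37 °C, 5% CO2. After 3 h they were treated with 0, 10, 20, 50 or 100 µM compound in DMSO, with Con A at 1–20 µg/mL as reference mitogen. MTT was added at 72 h for 4 h, and formazan dissolved in DMSO was read at 570 nm. Proliferative index was taken as fold over untreated control, from three independent experiments.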

Experiment [5] concerns PBL. Description: Ex-vivo induction of IL-2 production in human PBL at 100 uM after 72 hrs by ELISA (reference value: 328 pg/ml). It counts as functional. The gist of the method: as §1
In experiment [6] the test system is PBL. Description: Immunostimulatory activity in human PBL assessed as increase in cell proliferation […] after 72 hrs by MTT assay relative to control. The class given is functional. The gist of the method: as §2
The next experiment concerns Cornea. Description: Pro-angiogenic activity in rat cornea assessed as vascularization by measuring microvascular density at 20 ug after overnight incubation. The class given is functional.
The test system of experiment [7] is PBL. The experiment can be described thus: Ex-vivo induction of IL-2 production in human PBL at 100 uM after 72 hrs by ELISA relative to control. The class given is functional. The gist of the method:
as §1

Experiment [8] concerns the target Prostaglandin G/H synthase 1 (Homo sapiens) (UniProt P23219). Description: Inhibition of COX1 in human PBL after 72 hrs by colorimetric method. As to conditions: concentration not given here.

Sequence of Prostaglandin G/H synthase 1 (Homo sapiens) (P23219 whole entry): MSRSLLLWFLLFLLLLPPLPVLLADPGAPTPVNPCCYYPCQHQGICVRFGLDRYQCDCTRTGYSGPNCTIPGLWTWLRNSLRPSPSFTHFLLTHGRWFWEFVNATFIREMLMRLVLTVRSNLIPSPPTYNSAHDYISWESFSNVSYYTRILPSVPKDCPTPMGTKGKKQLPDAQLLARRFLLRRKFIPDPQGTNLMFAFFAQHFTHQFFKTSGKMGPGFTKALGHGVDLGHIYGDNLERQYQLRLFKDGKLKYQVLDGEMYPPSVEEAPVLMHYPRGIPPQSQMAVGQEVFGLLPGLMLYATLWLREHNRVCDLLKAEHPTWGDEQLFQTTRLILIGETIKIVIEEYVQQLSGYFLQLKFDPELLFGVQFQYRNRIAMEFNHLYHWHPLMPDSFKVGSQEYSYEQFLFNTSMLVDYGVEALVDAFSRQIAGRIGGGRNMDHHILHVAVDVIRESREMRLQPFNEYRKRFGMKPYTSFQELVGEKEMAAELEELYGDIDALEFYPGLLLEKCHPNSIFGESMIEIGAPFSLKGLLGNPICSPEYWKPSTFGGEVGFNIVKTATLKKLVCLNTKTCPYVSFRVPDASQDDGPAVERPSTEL

With `COc1ccc(C2=NOC(c3ccc(O)cc3)C2C(=O)c2ccc(O)c(C(=O)O)c2)cc1` (configuration not stated), the growth at 100 µM in the experiment with HEK293 was found to be 8%.

What is called inhibition is the change of the read-out against control, counted positive when it falls. A lower inhibition goes with a weak effect. On to `COc1ccc(C2=NOC(c3cccc(Cl)c3)C2C(=O)c2ccc(O)c(C(=O)O)c2)cc1` (configuration not stated), for which the “fold change (FC)” value in experiment [1] amounted to 1.2; with PBL [6], 1.25; in the experiment with PBL [7], 4. In addition, the outcome with PBL [2] and with PBL [3] was inactive. The result with Chorioallantoic membrane and in the experiment on Cornea was Active. Besides, the Activity entry with PBL [4] is “Dose-dependent effect”; with PBL [5], 1460 pg/mL. This molecule also registered an inhibition in [8] of 39%. The growth at 100 µM in the experiment with HEK293 was 73%.

As for `COc1ccc(C2ON=C(c3cccc(Cl)c3)C2C(=O)c2ccc(O)c(C(=O)O)c2)cc1` (configuration not stated), the outcome with PBL [6] was inactive. Also, the growth at 100 µM in the experiment on HEK293 stood at 9%.

For the molecule `COc1ccc(C2=NOC(c3ccccc3)C2C(=O)c2ccc(O)c(C(=O)O)c2)c(OC)c1` (configuration not stated), the growth at 100 µM in the experiment on HEK293 stood at 0%.

With `O=C(O)c1cc(C(=O)C2C(c3ccc(Cl)cc3)=NOC2c2ccc(Br)cc2)ccc1O` (configuration not stated), in the experiment with PBL [6], the outcome was inactive. Besides, the growth at 100 µM with HEK293 was determined as 6%.

With `O=C(O)c1cc(C(=O)C2C(c3cccc(Cl)c3)=NOC2c2ccc(Br)cc2)ccc1O` (configuration not stated), the outcome in the experiment with PBL [6] was inactive. Moreover, in the experiment on HEK293, the growth at 100 µM was 12%.

Turning to `O=C(O)c1cc(C(=O)C2C(c3cccc(Cl)c3)=NOC2c2ccc(O)cc2)ccc1O` (configuration not stated), the result in the experiment with PBL [6] was inactive. In addition, the growth at 100 µM in the experiment with HEK293 came to 0%.

Turning to `O=C(O)c1cc(C(=O)C2C(c3ccc(Cl)cc3)=NOC2c2ccc(Cl)cc2)ccc1O` (configuration not stated), the outcome in the experiment on PBL [6] was inactive. Also, the growth at 100 µM in the experiment on HEK293 was 9%.

Take `O=C(O)c1cc(C(=O)C2C(c3cccc(Cl)c3)=NOC2c2cccc(Cl)c2)ccc1O` (configuration not stated): the outcome in the experiment on PBL [6] was Active. Besides, the growth at 100 µM with HEK293 amounted to 42%.

On to `COc1ccc(C2ON=C(c3ccc(Cl)cc3)C2C(=O)c2ccc(O)c(C(=O)O)c2)cc1` (configuration not stated), for which the result in the experiment on PBL [6] was inactive. In the experiment with HEK293, the growth at 100 µM was found to be 11%.
